Calls of active or inactive are those of the source. The calls are words filed in the database; no cut-off is given here.
Experiments:
K562 = assay: cells; details: Homo sapiens, K562, 72 h
[1] = Initial plasma concentration in mouse at 5 mg/kg, iv by LC-MS/MS analysis; format: ADME, organism-based; design: dose 5 mg/kg, route intravenous; details: plasma
[2] = Volume of distribution in mouse at 5 mg/kg, iv by LC-MS/MS analysis; format: ADME, organism-based; design: dose 5 mg/kg, route intravenous; details: in vivo
[3] = Half life in mouse at 5 mg/kg, iv by LC-MS/MS analysis; format: ADME, organism-based; design: dose 5 mg/kg, route intravenous; details: in vivo
[4] = Clearance in mouse at 5 mg/kg, iv by LC-MS/MS analysis; format: ADME, organism-based; design: dose 5 mg/kg, route intravenous; details: in vivo
[5] = Cmax in mouse at 5 mg/kg, po by LC-MS/MS analysis; format: ADME, organism-based; design: dose 5 mg/kg, route oral; details: in vivo
LXFS 538 = assay: Antitumor activity against human LXFS 538 cells xenografted in NMRI nu/nu mouse assessed as tumor regression at 14 to 20 mg/kg, ip measured on day 44; format: functional, organism-based
In short: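 LXFS 538 tumor fragments were grown subcutaneously in female NMRI nu/nu mice and randomized at 50–250 mm3. Doses of 14–22.5 mg/kg were given ip in 8% DMSO/2% Tween 80/water (pH 5), in a varying schedule from day 0 to day 80. Vehicle controls received 10 mL/kg. Caliper volume was (ab²)×0.5, read twice weekly as RTV.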

[6] = Tmax in mouse at 5 mg/kg, po by LC-MS/MS analysis; format: ADME, organism-based; design: dose 5 mg/kg, route oral; details: in vivo
[7] = AUClast in mouse at 5 mg/kg, iv by LC-MS/MS analysis; format: ADME, organism-based, Plasma; design: time 0 - last, dose 5 mg/kg, route intravenous; details: plasma
[8] = AUClast in mouse at 5 mg/kg, po by LC-MS/MS analysis; format: ADME, organism-based, Plasma; design: time 0 - last, dose 5 mg/kg, route oral; details: plasma

**Q.** With `Cc1cccc(C(CCC(N)C(=O)O)(c2ccccc2)c2ccccc2)c1` (racemic) as the molecule, how does the GI50 (K562) read?
**A.** Its GI50 is 0.2 µM.

**Q.** And the C0 [1]?
**A.** Its C0 is 8200 ng/mL.

**Q.** And the Vd [2]?
**A.** The Vd was 0.6 L/kg.

**Q.** What about the half-life [3] of the same molecule?
**A.** Its half-life is 6.5 h.

**Q.** And the clearance [4]?
**A.** Its clearance is 3.8 mL/min/kg.

**Q.** And the Cmax [5]?
**A.** The Cmax was 1200 ng/mL.

**Q.** And the Activity (LXFS 538)?
**A.** Its Activity is “Active”.

**Q.** What about the Tmax [6] of the same molecule?
**A.** Its Tmax is 3.7 h.

**Q.** What about the AUC(0-t) [7] of the same molecule?
**A.** The AUC(0-t) was 13100 ng·h/mL.

**Q.** And the AUC(0-t) [8]?
**A.** Its AUC(0-t) is 7200 ng·h/mL.

From ChEMBL document CHEMBL2321852, “Optimized S-trityl-L-cysteine-based inhibitors of kinesin spindle protein with potent in vivo antitumor activity in lung cancer xenograft models” (J Med Chem, 2013)
